Assays:
Arachis hypogaea [1] = assay: Phytotoxicity against Arachis hypogaea (peanut) assessed as growth inhibition at 150 g.a.i/ha pre-emergent application measured after 15 days by greenhouse crop selectivity assay; assay type: organism-based; conditions: in vivo, other, 360 h
How it was run: (§1)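 Pre-emergence greenhouse crop selectivity test on pot-grown plants in clay soil (pH 6.5, 1.7% organic matter, 37.5% clay, CEC 12.9 cmol/kg). Stock solutions were diluted with water and applied at 300, 150, 75 or 37.5 g a.i./ha, in triplicate. After 15 days, phytotoxicity was scored visually against untreated controls as % crop growth inhibition, averaged over the triplicates.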

Abutilon theophrasti [2] = assay: Pre-emergence herbicidal activity against Abutilon theophrasti (velvetleaf) assessed as growth inhibition at 15 g.a.i./ha applied 24 hr after seeds were sown measured after 15 days; assay type: functional; conditions: read-out: GI
How it was run: (§2)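 Weeds sown 5 mm deep in pots of greenhouse clay soil (pH 6.5, 37.5% clay, CEC 12.9 cmol/kg) and grown at 22-25 °C. Water-diluted formulation was applied pre-emergence 24 h after sowing. Untreated and DMF solvent controls were included. Growth inhibition was visually rated in % against untreated controls after 15 days, as the mean of triplicates.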

Arachis hypogaea [3] = assay: Phytotoxicity against Arachis hypogaea (peanut) assessed as growth inhibition at 37.5 g.a.i/ha pre-emergent application measured after 15 days by greenhouse crop selectivity assay; assay type: organism-based; conditions: in vivo, other, 360 h; how it was run: as §1
Echinochloa crus-galli = assay: Post-emergence herbicidal activity against Echinochloa crus-galli (barnyard grass) assessed as growth inhibition at 37.5 g.a.i./ha applied at one-leaf stage measured after 15 days; assay type: functional; conditions: 360 h, read-out: GI
How it was run: (§3)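 Pot-grown weeds sown 5 mm deep in greenhouse clay soil (pH 6.5, 1.7% organic matter, CEC 12.9 cmol/kg) at 22-25 °C. Stock diluted with water and sprayed post-emergence: dicots at 2-leaf stage, monocots at 1-leaf stage. Untreated and DMF solvent controls were included. % growth inhibition was scored visually versus untreated controls after 15 days. Triplicates averaged.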

Chenopodium album [4] = assay: Pre-emergence herbicidal activity against Chenopodium album assessed as growth inhibition at 7.5 g.a.i./ha applied 24 hr after seeds were sown measured after 15 days; assay type: functional; conditions: read-out: GI; how it was run: as §2
Chenopodium album [5] = assay: Post-emergence herbicidal activity against Chenopodium album assessed as growth inhibition at 15 g.a.i./ha applied at two-leaf stage measured after 15 days; assay type: functional; conditions: 360 h, read-out: GI; how it was run: as §3
Setaria viridis [6] = assay: Pre-emergence herbicidal activity against Setaria viridis (green foxtail) assessed as growth inhibition at 37.5 g.a.i./ha applied 24 hr after seeds were sown measured after 15 days; assay type: functional; conditions: read-out: GI; how it was run: as §2
Chenopodium album [7] = assay: Post-emergence herbicidal activity against Chenopodium album assessed as growth inhibition at 37.5 g.a.i./ha applied at two-leaf stage measured after 15 days; assay type: functional; conditions: 360 h, read-out: GI; how it was run: as §3
Amaranthus spinosus [8] = assay: Pre-emergence herbicidal activity against Amaranthus spinosus assessed as growth inhibition at 7.5 g.a.i./ha applied 24 hr after seeds were sown measured after 15 days; assay type: functional; conditions: read-out: GI; how it was run: as §2
Glycine max = assay: Phytotoxicity against Glycine max (soybean) assessed as growth inhibition at 300 g.a.i/ha pre-emergent application measured after 15 days by greenhouse crop selectivity assay; assay type: organism-based; conditions: in vivo, other, 360 h; how it was run: as §1
Amaranthus [9] = assay: Post-emergence herbicidal activity against Amaranthus ascendens assessed as growth inhibition at 75 g.a.i./ha applied at two-leaf stage measured after 15 days; assay type: functional; conditions: 360 h, read-out: GI; how it was run: as §3
Arachis hypogaea [10] = assay: Phytotoxicity against Arachis hypogaea (peanut) assessed as growth inhibition at 7.5 to 60 g.a.i/ha post-emergent application measured after 15 days by greenhouse crop selectivity assay; assay type: organism-based; conditions: in vivo, other, 360 h
How it was run: (§4)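 Postemergence crop selectivity test on pot-grown plants in a greenhouse, in clay soil (pH 6.5, 1.7% organic matter, CEC 12.9 cmol/kg). Stock was diluted with water and sprayed at 60, 30, 15 or 7.5 g a.i./ha, in triplicate. Growth inhibition was rated visually against untreated controls after 15 days and given as the triplicate mean percentage.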

[11] = Phytotoxicity against Oryza sativa (rice) assessed as growth inhibition at 300 g.a.i/ha pre-emergent application measured after 15 days by greenhouse crop selectivity assay; assay type: organism-based, L.; conditions: in vivo, read-out: GI; how it was run: as §1
Zea mays [12] = assay: Phytotoxicity against Zea mays (maize) assessed as growth inhibition at 7.5 to 60 g.a.i/ha post-emergent application measured after 15 days by greenhouse crop selectivity assay; assay type: organism-based; conditions: in vivo, other, 360 h; how it was run: as §4
Zea mays [13] = assay: Phytotoxicity against Zea mays (maize) assessed as growth inhibition at 37.5 g.a.i/ha pre-emergent application measured after 15 days by greenhouse crop selectivity assay; assay type: organism-based; conditions: in vivo, other, 360 h; how it was run: as §1
[14] = Phytotoxicity against Triticum aestivum (wheat) assessed as growth inhibition at 300 g.a.i/ha pre-emergent application measured after 15 days by greenhouse crop selectivity assay; assay type: organism-based; conditions: in vivo, read-out: GI; how it was run: as §1
Setaria viridis [15] = assay: Pre-emergence herbicidal activity against Setaria viridis (green foxtail) assessed as growth inhibition at 15 g.a.i./ha applied 24 hr after seeds were sown measured after 15 days; assay type: functional; conditions: read-out: GI; how it was run: as §2
[16] = test system: Brassica rapa subsp. oleifera; assay: Phytotoxicity against Brassica rapa subsp. oleifera assessed as growth inhibition at 150 g.a.i/ha pre-emergent application measured after 15 days by greenhouse crop selectivity assay; assay type: functional; conditions: pre-emergence, 360 h, read-out: GI
How it was run: (§5)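 Pot-grown crop in greenhouse clay soil (pH 6.5, 1.7% organic matter, 37.5% clay, CEC 12.9 cmol/kg). Stock diluted with water and applied pre-emergence at 300, 150, 75 or 37.5 g a.i./ha. Cultivated 15 days, then phytotoxicity scored visually as % growth inhibition versus untreated controls. Triplicate treatments, averaged.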

Amaranthus [17] = assay: Pre-emergence herbicidal activity against Amaranthus ascendens assessed as growth inhibition at 75 g.a.i./ha applied 24 hr after seeds were sown measured after 15 days; assay type: functional; conditions: read-out: GI; how it was run: as §2
[18] = test system: Brassica rapa subsp. oleifera; assay: Phytotoxicity against Brassica rapa subsp. oleifera assessed as growth inhibition at 300 g.a.i/ha pre-emergent application measured after 15 days by greenhouse crop selectivity assay; assay type: functional; conditions: pre-emergence, 360 h, read-out: GI; how it was run: as §5
Abutilon theophrasti [19] = assay: Pre-emergence herbicidal activity against Abutilon theophrasti (velvetleaf) assessed as growth inhibition at 75 g.a.i./ha applied 24 hr after seeds were sown measured after 15 days; assay type: functional; conditions: read-out: GI; how it was run: as §2
Setaria viridis [20] = assay: Post-emergence herbicidal activity against Setaria viridis (green foxtail) assessed as growth inhibition at 37.5 g.a.i./ha applied at one-leaf stage measured after 15 days; assay type: functional; conditions: 360 h, read-out: GI; how it was run: as §3
[21] = Phytotoxicity against Oryza sativa (rice) assessed as growth inhibition at 150 g.a.i/ha pre-emergent application measured after 15 days by greenhouse crop selectivity assay; assay type: organism-based, L.; conditions: in vivo, read-out: GI; how it was run: as §1
[22] = test system: Brassica rapa subsp. oleifera; assay: Phytotoxicity against Brassica rapa subsp. oleifera assessed as growth inhibition at 75 g.a.i/ha pre-emergent application measured after 15 days by greenhouse crop selectivity assay; assay type: functional; conditions: pre-emergence, 360 h, read-out: GI; how it was run: as §5
Digitaria sanguinalis [23] = assay: Pre-emergence herbicidal activity against Digitaria sanguinalis (hairy crabgrass) assessed as growth inhibition at 75 g.a.i./ha applied 24 hr after seeds were sown measured after 15 days; assay type: functional; conditions: read-out: GI; how it was run: as §2
Digitaria sanguinalis [24] = assay: Pre-emergence herbicidal activity against Digitaria sanguinalis (hairy crabgrass) assessed as growth inhibition at 37.5 g.a.i./ha applied 24 hr after seeds were sown measured after 15 days; assay type: functional; conditions: read-out: GI; how it was run: as §2
Abutilon theophrasti [25] = assay: Pre-emergence herbicidal activity against Abutilon theophrasti (velvetleaf) assessed as growth inhibition at 37.5 g.a.i./ha applied 24 hr after seeds were sown measured after 15 days; assay type: functional; conditions: read-out: GI; how it was run: as §2
Amaranthus spinosus [26] = assay: Pre-emergence herbicidal activity against Amaranthus spinosus assessed as growth inhibition at 37.5 g.a.i./ha applied 24 hr after seeds were sown measured after 15 days; assay type: functional; conditions: read-out: GI; how it was run: as §2
Amaranthus spinosus [27] = assay: Post-emergence herbicidal activity against Amaranthus spinosus assessed as growth inhibition at 37.5 g.a.i./ha applied at two-leaf stage measured after 15 days; assay type: functional; conditions: 360 h, read-out: GI; how it was run: as §3

Compound | growth inhibition (GI) (Arachis hypogaea [1]) | inhibition of growth at 15 g/ha (Abutilon theophrasti [2]) | growth inhibition (GI) (Arachis hypogaea [3]) | inhibition of growth at 37.5 g/ha (Echinochloa crus-galli) | inhibition of growth at 7.5 g/ha (Chenopodium album [4]) | inhibition of growth at 15 g/ha (Chenopodium album [5]) | inhibition of growth at 37.5 g/ha (Setaria viridis [6]) | inhibition of growth at 37.5 g/ha (Chenopodium album [7]) | inhibition of growth at 7.5 g/ha (Amaranthus spinosus [8]) | inhibition of growth at 75 g/ha (Amaranthus [9]) | Activity (Arachis hypogaea [10]) | inhibition at 360 h [11] | Activity (Zea mays [12]) | growth inhibition (GI) (Zea mays [13]) | inhibition at 360 h [14] | inhibition of growth at 15 g/ha (Setaria viridis [15]) | inhibition of growth at 150 g/ha [16] | inhibition of growth at 75 g/ha (Amaranthus [17]) | inhibition of growth at 300 g/ha [18] | inhibition of growth at 75 g/ha (Abutilon theophrasti [19]) | further results
CCOC(=O)C(CC)N1C(=O)C(C)Oc2cc(F)c(N3C(=O)C4=C(CCCC4)C3=O)cc21 (stereo not given) | Not Active | 40% | Not Active | 50% | 100% | 100% | 0% | 100% | 100% | > 80% | Toxic | > 10% | Toxic | Not Active | > 10% | 0% | > 10% | > 80% | > 10% | > 80% | growth inhibition (GI) (Glycine max): Not Active; inhibition of growth at 37.5 g/ha (Setaria viridis [20]): 70%; inhibition at 360 h [21]: > 10%; inhibition of growth at 75 g/ha [22]: > 10%; inhibition of growth at 75 g/ha (Digitaria sanguinalis [23]): > 80%; inhibition of growth at 37.5 g/ha (Digitaria sanguinalis [24]): 0%; inhibition of growth at 37.5 g/ha (Abutilon theophrasti [25]): 70%; inhibition of growth at 37.5 g/ha (Amaranthus spinosus [26]): 100%; inhibition of growth at 37.5 g/ha (Amaranthus spinosus [27]): 100%
C#CCN1C(=O)COc2cc(F)c(N3C(=O)C4=C(CCCC4)C3=O)cc21 [FLUMIOXAZIN] | Not Active | 80% | Not Active | 80% | 100% | 100% | 80% | 100% | 100% | > 80% | Toxic | > 10% | Toxic | Not Active | > 10% | 50% | > 10% | > 80% | > 10% | > 80% | inhibition of growth at 37.5 g/ha (Setaria viridis [20]): 95%; inhibition at 360 h [21]: > 10%; inhibition of growth at 75 g/ha [22]: > 10%; inhibition of growth at 75 g/ha (Digitaria sanguinalis [23]): > 80%; inhibition of growth at 37.5 g/ha (Digitaria sanguinalis [24]): 80%; inhibition of growth at 37.5 g/ha (Abutilon theophrasti [25]): 100%; inhibition of growth at 37.5 g/ha (Amaranthus spinosus [26]): 100%; inhibition of growth at 37.5 g/ha (Amaranthus spinosus [27]): 100%
COC(=O)C(C)N1C(=O)C(C)Oc2cc(F)c(N3C(=O)C4=C(CCCC4)C3=O)cc21 (stereo not given) | Not Active | 60% | Not Active | 50% | 100% | 100% | 80% | 100% | 100% | > 80% | Toxic | > 10% | Toxic | Not Active | > 10% | 10% | > 10% | > 80% | > 10% | > 80% | growth inhibition (GI) (Glycine max): Not Active; inhibition of growth at 37.5 g/ha (Setaria viridis [20]): 80%; inhibition at 360 h [21]: > 10%; inhibition of growth at 75 g/ha [22]: > 10%; inhibition of growth at 75 g/ha (Digitaria sanguinalis [23]): > 80%; inhibition of growth at 37.5 g/ha (Digitaria sanguinalis [24]): 50%; inhibition of growth at 37.5 g/ha (Abutilon theophrasti [25]): 70%; inhibition of growth at 37.5 g/ha (Amaranthus spinosus [26]): 100%; inhibition of growth at 37.5 g/ha (Amaranthus spinosus [27]): 100%
CCOC(=O)C(C)N1C(=O)C(C)Oc2cc(F)c(N3C(=O)C4=C(CCCC4)C3=O)cc21 (stereo not given) | Not Active | 0% | Not Active | 50% | 100% | 100% | 60% | 100% | 90% | > 80% | Toxic | > 10% | Toxic | Not Active | > 10% | 40% | > 10% | > 80% | > 10% | > 80% | growth inhibition (GI) (Glycine max): Not Active; inhibition of growth at 37.5 g/ha (Setaria viridis [20]): 50%; inhibition at 360 h [21]: > 10%; inhibition of growth at 75 g/ha [22]: > 10%; inhibition of growth at 75 g/ha (Digitaria sanguinalis [23]): > 80%; inhibition of growth at 37.5 g/ha (Digitaria sanguinalis [24]): 80%; inhibition of growth at 37.5 g/ha (Abutilon theophrasti [25]): 20%; inhibition of growth at 37.5 g/ha (Amaranthus spinosus [26]): 100%; inhibition of growth at 37.5 g/ha (Amaranthus spinosus [27]): 100%

From ChEMBL document CHEMBL3045743, “Synthesis and herbicidal activity of isoindoline-1,3-dione substituted benzoxazinone derivatives containing a carboxylic ester group” (J Agric Food Chem, 2009)
